“Also recorded” adds a separate entry of the source.
Columns and labels:
[1] = molecular target: low sensitivity (LS) α4(3)β2(2) nAChR (Homo sapiens, UniProt P17787+P43681); assay: Two-electrode voltage clamp of Xenopus oocytes expressing LS α4β2 nAChR; assay type: cell-based; details: for Effect on ACh-evoked peak-current responses of LS α4β2 receptors: 100 μM compound co-applied with control ACh (100 μM)
[2] = molecular target: high sensitivity (HS) α4(2)β2(3) nAChR (Homo sapiens, UniProt P17787+P43681); assay type: cell-based; details: for Effect on ACh-evoked peak-current responses of HS α4β2 receptors: 100 μM compound co-applied with control ACh (10 μM)
human α7 nAChR = human α7 nAChR (Homo sapiens, UniProt P36544); assay: Two-electrode voltage clamp of Xenopus oocytes expressing α7 nAChR; assay type: cell-based; details: for α7 net-charge response to compound co-applied with PNU-120596: 100 μM compound + 10 μM PNU-120596, compared to PNU-120596 alone or ACh control
Procedure, shortened: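 Human α7 clone co-injected with human RIC3 in Xenopus oocytes. Oocytes were clamped at −60 mV at 24 °C and perfused at 2 ml/min with Ringer's (115 mM NaCl, 2.5 mM KCl, 1.8 mM CaCl2, 10 mM HEPES, 1 μM atropine, pH 7.2). […] Compound was 100 μM, alone or with 10 μM PAM; n = 6–8 oocytes; ANOVA.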

α4(2)β2(2)α5 nAChR = α4(2)β2(2)α5 nAChR (Homo sapiens, UniProt P17787+P30532+P43681); assay: Two-electrode voltage clamp of Xenopus oocytes expressing α4β2α5 nAChR; assay type: cell-based; details: 100 μM n-MP co-applied with 10 μM ACh
Procedure, shortened: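 Human α4(2)β2(2)α5 receptors expressed in Xenopus laevis oocytes. Voltage-clamped at −60 mV and room temperature (24 °C), perfused at 4 ml/min with atropine-containing Ringer's, pH 7.2. […] At least five oocytes; mean ± S.D.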

β3α4β2α6β2 nAChR = β3α4β2α6β2 nAChR (Homo sapiens, UniProt P17787+P43681+Q05901+Q15825); assay type: cell-based; details: 100 μM n-MP co-applied with 30 μM ACh
Procedure, shortened: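 Oocytes from female Xenopus laevis expressed human β3α4β2α6β2 from a linked-subunit concatamer. Two-electrode voltage clamp at −60 mV and 24 °C. Bath perfusion at 4 ml/min with Ringer's (115 mM NaCl, 2.5 mM KCl, 1.8 mM CaCl2, 10 mM HEPES, 1 μM atropine, pH 7.2). […] Responses were relative to the mean of the two controls; n = 6, mean ± S.D.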

α3β2 nAChR = α3β2 nAChR (Homo sapiens, UniProt P17787+P32297); assay type: cell-based; details: 100 μM n-MP co-applied with 100 μM ACh
Procedure, shortened: (§1)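 Xenopus oocytes were injected with human α3 plus β2 or β4 subunit RNA at alpha:beta ratios of 1:5 or 5:1. Two-electrode voltage clamp at −60 mV, 24 °C, with Ringer's (pH 7.2, 1 μM atropine) at 4 ml/min.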

α3β4 nAChR = α3β4 nAChR (Homo sapiens, UniProt P30926+P32297); assay type: cell-based; details: 100 μM n-MP co-applied with 100 μM ACh; alpha:beta RNA 5:1 or 1:5 (either set)
Procedure, shortened: as §1

[3] = inferred from use as biomarker of coffee consumption; ref Bresciani et al., 2020; cited from earlier work

human α7 nAChR, sequence (P36544 23-502): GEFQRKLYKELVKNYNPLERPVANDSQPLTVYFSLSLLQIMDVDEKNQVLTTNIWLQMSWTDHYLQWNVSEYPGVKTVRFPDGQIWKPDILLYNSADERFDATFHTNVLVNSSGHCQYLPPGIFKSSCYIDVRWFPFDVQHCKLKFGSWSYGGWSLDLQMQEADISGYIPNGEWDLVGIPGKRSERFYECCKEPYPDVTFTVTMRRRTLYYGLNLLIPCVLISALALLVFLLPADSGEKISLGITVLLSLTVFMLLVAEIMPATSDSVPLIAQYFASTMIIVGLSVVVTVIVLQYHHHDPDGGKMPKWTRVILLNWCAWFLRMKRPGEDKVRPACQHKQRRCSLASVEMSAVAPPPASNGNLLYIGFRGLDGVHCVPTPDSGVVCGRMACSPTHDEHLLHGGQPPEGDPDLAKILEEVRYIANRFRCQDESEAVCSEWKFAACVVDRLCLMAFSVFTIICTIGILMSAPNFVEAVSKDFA
low sensitivity (LS) α4(3)β2(2) nAChR, sequence (P17787 26-502): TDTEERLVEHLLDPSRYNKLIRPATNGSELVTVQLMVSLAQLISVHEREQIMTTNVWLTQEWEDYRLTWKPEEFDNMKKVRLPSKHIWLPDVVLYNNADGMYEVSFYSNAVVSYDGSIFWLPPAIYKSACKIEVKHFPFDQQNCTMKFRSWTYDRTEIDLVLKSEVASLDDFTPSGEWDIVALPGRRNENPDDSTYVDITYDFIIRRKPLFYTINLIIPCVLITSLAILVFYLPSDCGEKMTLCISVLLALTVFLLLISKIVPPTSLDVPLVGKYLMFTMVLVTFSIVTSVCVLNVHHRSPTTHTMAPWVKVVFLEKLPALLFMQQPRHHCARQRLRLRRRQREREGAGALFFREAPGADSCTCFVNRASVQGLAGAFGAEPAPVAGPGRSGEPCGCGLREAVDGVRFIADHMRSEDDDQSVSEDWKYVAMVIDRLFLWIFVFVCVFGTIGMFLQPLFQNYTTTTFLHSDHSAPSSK
low sensitivity (LS) α4(3)β2(2) nAChR, sequence (P43681 29-627 limits assumed): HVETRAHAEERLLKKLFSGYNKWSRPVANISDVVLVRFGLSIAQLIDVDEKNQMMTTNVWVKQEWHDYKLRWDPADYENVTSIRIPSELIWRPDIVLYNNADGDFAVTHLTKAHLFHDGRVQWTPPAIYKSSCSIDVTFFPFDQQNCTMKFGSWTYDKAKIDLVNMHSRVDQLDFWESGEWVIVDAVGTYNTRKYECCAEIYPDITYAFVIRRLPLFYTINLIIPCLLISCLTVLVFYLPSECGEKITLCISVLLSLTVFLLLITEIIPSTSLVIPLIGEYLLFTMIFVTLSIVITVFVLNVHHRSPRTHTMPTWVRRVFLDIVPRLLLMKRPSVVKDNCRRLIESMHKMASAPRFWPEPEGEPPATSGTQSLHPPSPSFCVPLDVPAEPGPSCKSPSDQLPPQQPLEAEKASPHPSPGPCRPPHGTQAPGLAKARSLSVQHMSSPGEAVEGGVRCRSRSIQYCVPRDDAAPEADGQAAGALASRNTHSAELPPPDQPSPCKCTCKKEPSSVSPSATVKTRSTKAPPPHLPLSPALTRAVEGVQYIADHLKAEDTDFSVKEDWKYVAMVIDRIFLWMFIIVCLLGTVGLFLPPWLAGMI
low sensitivity (LS) α4(3)β2(2) nAChR, sequence (P43681 29-627 limits assumed): as above
high sensitivity (HS) α4(2)β2(3) nAChR, sequence (P17787 26-502): as the sequence (P17787 26-502) above
high sensitivity (HS) α4(2)β2(3) nAChR, sequence (P43681 29-627 limits assumed): as the sequence (P43681 29-627 limits assumed) above
high sensitivity (HS) α4(2)β2(3) nAChR, sequence (P17787 26-502): as the sequence (P17787 26-502) above
α3β2 nAChR, sequence (P32297 32-505): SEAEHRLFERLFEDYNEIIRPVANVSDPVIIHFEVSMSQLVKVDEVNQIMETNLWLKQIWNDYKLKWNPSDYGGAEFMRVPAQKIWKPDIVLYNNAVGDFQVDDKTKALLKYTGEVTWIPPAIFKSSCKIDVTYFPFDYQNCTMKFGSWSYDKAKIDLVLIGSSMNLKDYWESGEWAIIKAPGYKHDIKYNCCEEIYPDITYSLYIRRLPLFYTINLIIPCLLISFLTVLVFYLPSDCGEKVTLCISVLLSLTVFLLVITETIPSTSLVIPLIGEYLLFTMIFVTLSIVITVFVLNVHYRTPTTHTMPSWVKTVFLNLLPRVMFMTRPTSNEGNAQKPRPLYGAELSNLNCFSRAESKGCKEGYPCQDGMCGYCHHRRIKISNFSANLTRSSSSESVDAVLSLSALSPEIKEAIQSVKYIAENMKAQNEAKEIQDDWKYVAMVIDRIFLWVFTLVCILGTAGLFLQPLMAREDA
α3β2 nAChR, sequence (P17787 26-502): as the sequence (P17787 26-502) above
α4(2)β2(2)α5 nAChR, sequence (P17787 26-502): as above
α4(2)β2(2)α5 nAChR, sequence (P43681 29-627 limits assumed): as the sequence (P43681 29-627 limits assumed) above
α4(2)β2(2)α5 nAChR, sequence (P30532 23-468): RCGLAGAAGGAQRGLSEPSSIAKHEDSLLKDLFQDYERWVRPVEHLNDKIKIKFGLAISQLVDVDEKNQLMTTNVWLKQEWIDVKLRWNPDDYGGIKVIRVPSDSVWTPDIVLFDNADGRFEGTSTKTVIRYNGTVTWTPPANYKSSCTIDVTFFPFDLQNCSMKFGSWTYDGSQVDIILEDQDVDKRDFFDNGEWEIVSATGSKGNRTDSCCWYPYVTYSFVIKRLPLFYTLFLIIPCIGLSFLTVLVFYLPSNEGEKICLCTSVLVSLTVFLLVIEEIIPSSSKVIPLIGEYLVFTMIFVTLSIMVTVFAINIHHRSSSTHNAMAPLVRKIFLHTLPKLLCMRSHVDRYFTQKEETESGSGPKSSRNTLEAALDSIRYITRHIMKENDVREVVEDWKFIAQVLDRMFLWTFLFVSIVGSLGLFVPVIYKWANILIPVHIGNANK
β3α4β2α6β2 nAChR, sequence (Q05901 25-458 limits assumed): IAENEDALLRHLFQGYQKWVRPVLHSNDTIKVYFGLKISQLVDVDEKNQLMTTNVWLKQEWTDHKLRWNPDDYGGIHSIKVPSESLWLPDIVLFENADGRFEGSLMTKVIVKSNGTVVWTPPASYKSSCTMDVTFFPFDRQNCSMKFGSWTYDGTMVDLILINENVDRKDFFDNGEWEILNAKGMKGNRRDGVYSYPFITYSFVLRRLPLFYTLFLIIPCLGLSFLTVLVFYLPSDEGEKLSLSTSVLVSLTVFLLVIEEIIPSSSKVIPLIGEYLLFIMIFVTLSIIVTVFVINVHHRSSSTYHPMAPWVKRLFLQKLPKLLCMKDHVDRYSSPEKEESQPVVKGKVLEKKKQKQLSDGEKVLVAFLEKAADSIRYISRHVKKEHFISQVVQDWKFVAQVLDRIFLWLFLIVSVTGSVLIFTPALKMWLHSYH
β3α4β2α6β2 nAChR, sequence (P43681 29-627 limits assumed): as the sequence (P43681 29-627 limits assumed) above
β3α4β2α6β2 nAChR, sequence (P17787 26-502): as the sequence (P17787 26-502) above
β3α4β2α6β2 nAChR, sequence (Q15825 26-494): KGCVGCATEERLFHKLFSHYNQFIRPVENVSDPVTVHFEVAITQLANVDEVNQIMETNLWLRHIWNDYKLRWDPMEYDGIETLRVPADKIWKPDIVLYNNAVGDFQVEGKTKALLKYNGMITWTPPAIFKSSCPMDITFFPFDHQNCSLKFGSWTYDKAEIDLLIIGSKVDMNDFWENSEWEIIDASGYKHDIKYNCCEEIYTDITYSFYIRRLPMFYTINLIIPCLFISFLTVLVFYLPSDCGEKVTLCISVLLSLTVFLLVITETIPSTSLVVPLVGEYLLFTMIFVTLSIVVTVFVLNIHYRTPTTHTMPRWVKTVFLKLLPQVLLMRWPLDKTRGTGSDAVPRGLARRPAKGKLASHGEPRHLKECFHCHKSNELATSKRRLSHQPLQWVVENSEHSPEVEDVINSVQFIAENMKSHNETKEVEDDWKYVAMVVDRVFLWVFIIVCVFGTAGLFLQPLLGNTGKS
β3α4β2α6β2 nAChR, sequence (P17787 26-502): as the sequence (P17787 26-502) above
α3β4 nAChR, sequence (P32297 32-505): as the sequence (P32297 32-505) above
α3β4 nAChR, sequence (P30926 22-498): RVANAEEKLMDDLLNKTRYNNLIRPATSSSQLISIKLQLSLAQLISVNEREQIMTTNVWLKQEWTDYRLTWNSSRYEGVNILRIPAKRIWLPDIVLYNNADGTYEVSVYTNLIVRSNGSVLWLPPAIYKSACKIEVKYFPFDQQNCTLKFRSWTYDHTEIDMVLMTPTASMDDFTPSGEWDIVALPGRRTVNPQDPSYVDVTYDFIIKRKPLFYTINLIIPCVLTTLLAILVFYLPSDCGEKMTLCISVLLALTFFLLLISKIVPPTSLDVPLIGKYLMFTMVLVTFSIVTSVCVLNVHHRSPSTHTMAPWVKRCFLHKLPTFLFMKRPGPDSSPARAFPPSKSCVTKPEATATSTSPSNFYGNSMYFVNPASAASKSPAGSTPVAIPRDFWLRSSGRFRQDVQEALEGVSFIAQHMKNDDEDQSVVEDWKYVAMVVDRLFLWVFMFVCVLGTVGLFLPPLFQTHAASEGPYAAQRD

In the case of CC(=O)OCC[N+](C)(C)C [ACh, Acetylcholine chloride, reference compound], the “Imax, From Figure 7” value [1] is reported as 2.327 ± 0.395, the “Imax, From replicates, Averages ± S.D.” value [1] is reported as 2.290 ± 0.714 and the “Imax, From replicates, Averages ± S.D.” value [2] is reported as 1.535 ± 0.080.
In the case of Cn1c(=O)c2c(ncn2C)n(C)c1=O [caffeine, reference compound], the “α7 net-charge response to compound co-applied with PNU-120596” value (shortened to “α7 net-charge response”) (human α7 nAChR) is reported as “lacks significant nAChR activity”, the “Effect on ACh-evoked peak-current responses of LS α4β2 receptors” value (from here on “Effect … of LS α4β2 receptors”) [1] is reported as “lacks significant nAChR activity” and the “Effect on ACh-evoked peak-current responses of HS α4β2 receptors” value (“Effect … of HS α4β2 receptors” below) [2] is reported as “lacks significant nAChR activity”.
In the case of C[N+](C)(C)CCO [choline], the EC50 (human α7 nAChR) is reported as ~200 µM, the “Net charge Imax with PNU-120596 co-application versus applied alone” value (human α7 nAChR; 10 μM PNU-120596) is reported as “roughly 100 fold” and the “α7 net-charge response” value (human α7 nAChR) is reported as “greater than the initial ACh controls”.
In the case of C[N+]1(C)CCCCC1 [dMP, 1,1-dimethylpiperidium], the “α7 net-charge response” value (human α7 nAChR) is reported as “large responses”, the “α7 response to compound applied alone” value (human α7 nAChR; 100 μM compound, compared to 60 μM ACh control) is reported as “comparable to those stimulated by the control application of 60 μM ACh” and the “Effect … of LS α4β2 receptors” value [1] is reported as “increasing the responses of LS receptors”. For the same molecule, the “Effect … of HS α4β2 receptors” value [2] was “decreasing the responses of HS receptors; also recorded: strongly inhibited”.
For C[n+]1ccccc1 [n-MP, 1-methylpyridinium], the “α7 net-charge response” value (human α7 nAChR) was “PAM-dependent responses”, the “Effect … of LS α4β2 receptors” value [1] was “increasing the responses of LS receptors” and the “Mode of action on LS α4β2 receptors” value ([1]; 100 μM n-MP, 10 to 100 μM ACh) was “working as a PAM at those intermediate concentrations”. For the same molecule, the “LS α4β2 ACh responses after n-MP washout” value ([1]; 300 μM n-MP bath application) was “significant increases”, the “Imax of ACh, From Figure 7” value ([1]; LS, ACh co-applied with 100 μM n-MP, relative to 100 μM ACh control) was 1.824 ± 0.062 and the “Effect of bath-applied n-MP on LS α4β2 ACh responses” value ([1]; varying bath concentrations, periodic 100 μM ACh applications) was “small concentration-dependent increase”. The “Effect … of HS α4β2 receptors” value [2] was “decreasing the responses of HS receptors; also recorded: decreasing those of HS receptors”, the “Mode of action on HS α4β2 ACh-evoked responses” value ([2]; 100 μM n-MP, ACh competition experiment) was “competitive antagonist” and the “Effect of bath-applied n-MP on HS α4β2 ACh responses” value ([2]; varying bath concentrations, periodic 10 μM ACh applications) was “concentration-dependent, and only partially reversible, inhibition”. For the same molecule, the “Effect on ACh responses of α4β2α5 receptors” value (α4(2)β2(2)α5 nAChR) was “antagonist”, the “Effect on ACh responses of α6-containing receptors” value (β3α4β2α6β2 nAChR) was “no significant effect” and the “Effect on ACh responses of α3β2 receptors with high levels of β2” value (α3β2 nAChR; alpha:beta RNA 1:5) was “no effect”. The “Effect on ACh responses of α3β2 receptors with high levels of α3” value (α3β2 nAChR; alpha:beta RNA 5:1) was “significant potentiation”, the “Effect on ACh responses of α3β4 receptors” value (α3β4 nAChR) was “no effect” and the Bioavailability [3] was “good bioavailability”.

Source: article PMC9524580 (Neuropharmacology, 2022)
